Data taken from ChEMBL document CHEMBL1152738, “Synthesis and in vitro antitubercular activity of a series of quinoline derivatives” (2009).
≈ marks a conversion by molar mass, not a printed value.

Tested on: Mycobacterium tuberculosis
Assay: Antitubercular activity against Mycobacterium tuberculosis H37Rv after 5 days by microplate alamar blue assay
Format: functional
Settings: 120 h
In short: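 M. tuberculosis H37Rv (ATCC 27294, rifampin- and isoniazid-susceptible) tested by MABA. Compounds serially diluted directly in Middlebrook 7H9 broth in 96-well plates, which were sealed and incubated at 37 °C for 5 days. A fresh 1:1 Alamar Blue/10% Tween 80 mix was then added and plates were incubated 24 h more. MIC was the lowest concentration preventing the blue-to-pink colour change.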

Compound | MIC [µg/mL]
CCN(CC)Cc1cc(Nc2ccnc3cc(Cl)ccc23)ccc1O.Cl | 100
NCCCNc1ccnc2cc(Cl)ccc12 | > 100
NCCCCNc1ccnc2cc(Cl)ccc12 | > 100
NCCCCCCNc1ccnc2cc(Cl)ccc12 | 25 (≈ 90 µM)
CC(C)NCCNc1ccnc2cc(Cl)ccc12 | > 100
ClCCNc1ccnc2cc(Cl)ccc12 | 12.5 (≈ 51.8 µM)
OCCNc1ccnc2cc(Cl)ccc12 | > 100
OCCNc1ccnc2ccccc12 | > 100
ClCCNc1ccnc2ccccc12 | > 100
[N-]=[N+]=Nc1ccnc2cc(Cl)ccc12 | > 100
ClCCCNc1ccnc2cc(Cl)ccc12 | 50 (≈ 196 µM)
Nc1ccnc2cc(Cl)ccc12 | > 100
N#CCCNc1ccnc2cc(Cl)ccc12 | > 100
CCCNCCNc1ccnc2cc(Cl)ccc12 | 100 (≈ 379 µM)
CCCNc1ccnc2cc(Cl)ccc12 | 50 (≈ 227 µM)
CC(C)Nc1ccnc2cc(Cl)ccc12 | 50 (≈ 227 µM)
CCCCNc1ccnc2cc(Cl)ccc12 | 12.5 (≈ 53.3 µM)
OCCCNc1ccnc2cc(Cl)ccc12 | > 100
CC[C@H](CO)Nc1ccnc2cc(Cl)ccc12 | > 100

Compound | MIC [µg/mL]
CCCCNc1ccnc2ccccc12 | 50 (≈ 250 µM)
[N-]=[N+]=NCCNc1ccnc2cc(Cl)ccc12 | 50 (≈ 202 µM)
NCCCCCCCCNc1ccnc2cc(Cl)ccc12 | 6.25 (≈ 20.4 µM)
NCCCCCCCCCCNc1ccnc2cc(Cl)ccc12 | 3.12 (≈ 9.34 µM)
CCCCNCCNc1ccnc2cc(Cl)ccc12 | > 100
CNCCNc1ccnc2cc(Cl)ccc12 | > 100
Clc1ccc2c(NCCNC3CCCCC3)ccnc2c1 | 100 (≈ 329 µM)
OCCNCCNc1ccnc2cc(Cl)ccc12 | > 100
CCC(CCl)Nc1ccnc2cc(Cl)ccc12 (configuration not stated) | 50 (≈ 186 µM)
Clc1ccc2c(NCCNCc3ccccc3)ccnc2c1 | 50 (≈ 160 µM)
CC[C@@H](CO)Nc1ccnc2cc(Cl)ccc12 | > 100
NCCNc1ccnc2cc(Cl)ccc12 | > 100
CNc1ccnc2cc(Cl)ccc12 | 100 (≈ 519 µM)
CCC(CO)Nc1ccnc2cc(Cl)ccc12 (racemic) | > 100
OC(c1cc(C(F)(F)F)nc2c(C(F)(F)F)cccc12)C1CCCCN1 (configuration not stated) [MEFLOQUINE] | 25 (≈ 66.1 µM)
COc1cc(NC(C)CCCN)c2ncccc2c1 (configuration not stated) [PRIMAQUINE] | 50 (≈ 193 µM)
C=C[C@H]1CN2CC[C@H]1C[C@H]2[C@H](O)c1ccnc2ccc(OC)cc12 [QUININE] | 100 (≈ 308 µM)
Nc1ccnc2ccccc12 [QUINOLIN-4-AMINE] | > 100
